Consider 13 compounds from ChEMBL document CHEMBL1944567, “Synthesis, biological evaluation, and molecular modeling of chalcone derivatives as potent inhibitors of Mycobacterium tuberculosis protein tyrosine phosphatases (PtpA and PtpB)” (J Med Chem, 2012).

For series [1], the target named is T1, Phosphotyrosine-protein phosphatase PTPB (Mycobacterium tuberculosis, UniProt P96830).
T1 sequence (P96830 whole entry): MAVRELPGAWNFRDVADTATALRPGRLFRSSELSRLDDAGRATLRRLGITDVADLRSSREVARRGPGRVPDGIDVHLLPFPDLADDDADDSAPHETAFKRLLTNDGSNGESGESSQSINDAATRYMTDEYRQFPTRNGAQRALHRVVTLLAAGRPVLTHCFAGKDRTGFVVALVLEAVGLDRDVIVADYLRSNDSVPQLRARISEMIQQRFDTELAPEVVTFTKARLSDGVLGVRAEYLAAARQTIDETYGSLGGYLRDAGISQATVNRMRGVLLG
The series is described as follows: Competitive inhibition of Mycobacterium tuberculosis PTP-B using p-nitrophenyl phosphate as substrate measured for 10 mins by Lineweaver-Burk plot analysis. The procedure, abridged: (§1)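 Kinetic mode determined with recombinant Mtb enzyme (PtpA or PtpB) using the screening conditions (20 mM imidazole pH 7.0, 37 °C, A410 read each minute for 10 min) but with pNPP varied over 0.5, 1.5, 3, 6, 8, 10, 15 and 25 mM. At least three inhibitor concentrations in the 5–60 μM range were used. Ki and mechanism were taken from Lineweaver–Burk double-reciprocal plots.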

The target of series [2] is T2, Tyrosine-protein phosphatase non-receptor type 1 (Homo sapiens, UniProt P18031).
T2 sequence (P18031 whole entry): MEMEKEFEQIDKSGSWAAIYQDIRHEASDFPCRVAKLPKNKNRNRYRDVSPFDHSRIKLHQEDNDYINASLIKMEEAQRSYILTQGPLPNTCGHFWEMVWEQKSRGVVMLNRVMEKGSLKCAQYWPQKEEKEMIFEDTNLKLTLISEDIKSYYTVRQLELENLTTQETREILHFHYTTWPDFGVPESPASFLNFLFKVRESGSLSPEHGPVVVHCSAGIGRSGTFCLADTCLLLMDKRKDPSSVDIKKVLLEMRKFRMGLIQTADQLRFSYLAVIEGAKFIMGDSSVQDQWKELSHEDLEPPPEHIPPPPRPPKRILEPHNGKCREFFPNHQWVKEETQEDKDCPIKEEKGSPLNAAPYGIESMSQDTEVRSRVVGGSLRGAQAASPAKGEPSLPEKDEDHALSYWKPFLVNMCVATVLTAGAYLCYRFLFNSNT
In words: Inhibition of human PTP1B expressed in Escherichia coli BL21 DE3 using p-nitrophenyl phosphate as substrate measured for 10 mins by spectrofluorimetry.

Series [3] addresses T3, Phosphotyrosine-protein phosphatase PTPB (Mycobacterium tuberculosis) (UniProt P96830).
T3 sequence (whole entry): T1 sequence (P96830 whole entry)
In words: Inhibition of Mycobacterium tuberculosis PTP-B using p-nitrophenyl phosphate as substrate at 25 uM measured for 10 mins by spectrofluorimetry. The procedure, abridged:
(§2)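 Single-point screen at 25 μM final compound, added from 1.0 × 10−3 M DMSO stock, with recombinant Mtb PtpA or PtpB (0.4 μg/μL final) in 20 mM imidazole pH 7.0 with 40 mM pNPP. Reaction started by adding enzyme. p-Nitrophenol release read at 410 nm every min for 10 min at 37 °C. Residual activity was taken from the absorbance difference between 6 and 2 min; two experiments, each in triplicate.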

Series [4] addresses T1, Phosphotyrosine-protein phosphatase PTPB. The series is described as follows: Inhibition of Mycobacterium tuberculosis PTP-B using p-nitrophenyl phosphate as substrate measured for 10 mins by spectrofluorimetry. A digest of the protocol: (§3)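 A410 read each minute over 10 min at 37 °C. Residual activity compared with wells without inhibitor; IC50 by linear regression of % inhibition against concentration. Triplicate, two independent experiments.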

The target in series [5] is T4, Low molecular weight protein-tyrosine phosphatase A (Mycobacterium tuberculosis) (UniProt P9WIA1).
T4 sequence (whole entry): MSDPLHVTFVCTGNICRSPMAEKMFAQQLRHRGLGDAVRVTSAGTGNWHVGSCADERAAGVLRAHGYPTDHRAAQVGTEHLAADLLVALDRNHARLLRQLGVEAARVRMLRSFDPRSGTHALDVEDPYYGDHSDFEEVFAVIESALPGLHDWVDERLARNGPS
In words: Inhibition of Mycobacterium tuberculosis PTP-A using p-nitrophenyl phosphate as substrate at 25 uM measured for 10 mins by spectrofluorimetry. The procedure, abridged: as §2

Series [6] deals with T5, Low molecular weight protein-tyrosine phosphatase A (Mycobacterium tuberculosis, UniProt P9WIA1).
T5 sequence (P9WIA1 whole entry): T4 sequence (whole entry)
In words: Inhibition of Mycobacterium tuberculosis PTP-A using p-nitrophenyl phosphate as substrate measured for 10 mins by spectrofluorimetry. A digest of the protocol:
as §3

Series [7] in a line: Solubility of the compound. Type of series: physicochemical.
For series [8], the target named is T5, Low molecular weight protein-tyrosine phosphatase A. In words: Competitive inhibition of Mycobacterium tuberculosis PTP-A using p-nitrophenyl phosphate as substrate measured for 10 mins by Lineweaver-Burk plot analysis. The procedure, abridged:
as §1

Series [9] can be described thus: Selectivity index, ratio of IC50 for human PTP1B to IC50 for Mycobacterium tuberculosis PTP-A. The procedure, abridged: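 Selectivity index calculated as IC50 for human PTP1B divided by IC50 for Mtb PtpA. Both IC50 values came from pNPP hydrolysis assays read at 410 nm for 10 min at 37 °C.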
Series [10] deals with T4, Low molecular weight protein-tyrosine phosphatase A (Mycobacterium tuberculosis). The series is described as follows: Ratio of IC50 to Ki for Mycobacterium tuberculosis protein tyrosine phosphatase-A.
Series [11] has as its target T5, Low molecular weight protein-tyrosine phosphatase A. The series is described as follows: Inhibition of Mycobacterium tuberculosis PTP-A.

In the case of `O=C(/C=C/c1ccc2c(c1)OCO2)c1ccc([N+](=O)[O-])cc1`, in series [1], the inhibition constant Ki turned out to be 13 µM. Further, the IC50 turned out to be 23 µM in series [2], 51 µM in [4] and 62 µM in series [6]. Moreover, the figures for the inhibition in series [3] and in series [5] were 34% and 33%, respectively. Further, in series [7], the solubility result is “soluble”.

As to `COc1ccc(C(=O)/C=C/c2ccc(OCc3ccccc3)c(OC)c2)c(OC)c1`, the affinity in [8], expressed as Ki, was 12 µM. In addition, the 50% inhibitory concentration (IC50) in [2] is 263 µM; in [4], more than 100 µM; in series [6], 15 µM. Also, the Ratio IC50 in series [9] worked out at 18. Moreover, the inhibition came to 0% in series [3] and 40% in [5]. The Ratio in series [10] was found to be 1.3. Moreover, the solubility entry in series [7] is on record as “soluble”.

Regarding `COc1cc(-c2[nH]ccc2Cl)oc1C1=C2N=C3C=C2[C@H](C(C)C)[C@H]1CCCCCCCC3` [ROSEOPHILIN], in series [11], the half-maximal inhibitory concentration (IC50) was determined as 8.8 µM.

`O=C(O)c1ccc(/C=C/C(=O)c2ccc3ccccc3c2)cc1` returned an inhibition constant (Ki) in series [1] of 8 µM. Further, the IC50 in series [2] is 3090 µM; in [4] it was 12 µM; in series [6], more than 100 µM. Besides, the figures for the inhibition in series [3] and in series [5] were 70% and 9%, respectively. For the same compound, the solubility entry in [7] is reported as “soluble”.

As for `O=C(/C=C/c1ccccc1[N+](=O)[O-])c1ccc2ccccc2c1`, the values for the inhibition in series [3] and in [5] were 32% and 10%, respectively. The same compound came in with an IC50 in series [4] of 54 µM. In addition, the solubility result in series [7] is “soluble”.

Compound `O=C(/C=C/c1ccc2ccccc2c1)c1ccc(Br)cc1` had a Ki in series [1] of 10 µM. In addition, the IC50 was 29 µM in [2], 25 µM in series [4] and more than 50 µM in series [6]. The inhibition in series [3] came to 42%; in series [5], 11%. For the same compound, the solubility entry in [7] is “soluble”.

For the compound `O=C(/C=C/c1ccccc1[N+](=O)[O-])c1ccc2c(c1)OCO2`, the inhibition came to 43% in [3] and 0% in [5]. The IC50 in series [4] worked out at 81 µM. In series [7], the solubility result is reported as “soluble”.

Turning to `O=C(/C=C/c1ccc([N+](=O)[O-])cc1)c1ccc2ccccc2c1`, the inhibition in series [3] was determined as 39%; in series [5], 18%. In [4], this compound returned an IC50 of 62 µM. Further, the solubility result in [7] is listed as “soluble”.

As for `O=C(/C=C/c1ccc(Cl)cc1Cl)c1ccc2ccccc2c1`, the results for the inhibition in series [3] and in series [5] were 47% and 10%, respectively. The compound further displayed a concentration for half-maximal inhibition (IC50) in series [4] of 417 µM. Besides, the solubility result in series [7] is “soluble”.

`O=C(/C=C/c1ccc(C(F)(F)F)cc1)c1ccc2ccccc2c1`: the inhibition in series [3] was 37%; in series [5], 43%. For the same compound, the results for the half-maximal inhibitory concentration (IC50) in [4] and in [6] were 339 µM and 331 µM, respectively. Besides, the solubility result in series [7] is listed as “soluble”.

In turn, `O=C(/C=C/c1ccc2ccccc2c1)c1ccc(Cl)s1` came in with an inhibition constant Ki in [8] of 23 µM. Besides, the half-inhibitory concentration (IC50) in [2] amounted to 100 µM; in series [4], 57 µM; in [6], 32 µM. In addition, the Ratio IC50 in series [9] is 3.1. Moreover, the values for the inhibition in [3] and in [5] were 49% and 31%, respectively. Besides, the Ratio in series [10] was 1.4. Also, the solubility result in series [7] was “soluble”.

Turning to `O=C(/C=C/c1ccc2c(c1)OCO2)c1cccc([N+](=O)[O-])c1`, the affinity in series [8], expressed as Ki, was 29 µM. Moreover, the IC50 in series [2] was 107 µM; in [4], more than 100 µM; in series [6], 45 µM. Further, the Ratio IC50 in series [9] is 2.4. Also, the inhibition was found to be 6% in [3] and 26% in series [5]. Besides, in series [10], the Ratio came out at 1.5. In series [7], the solubility entry was “soluble”.

For the compound `CCCCCC1=C/C(=C/c2[nH]c(-c3ccc[nH]3)cc2OC)N=C1C` [PRODIGIOSIN], in series [11], the concentration for half-maximal inhibition (IC50) was determined as 8.8 µM.
